Reference: ChEMBL document CHEMBL1811860, “Synthesis and inhibitory activity of sialic acid derivatives targeted at viral sialate-O-acetylesterases” (Eur J Med Chem, 2011)

Key:
[1] = Inhibition of recombinant influenza C virus C/Cal/78 GFP-tagged 9-SOAE expressed in Sf9 cells assessed as inhibition of hydrolysis of pNPA at 1 mM
How it was run: (§1)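 EGFP-fused haemagglutinin-esterase was made in serum-free Sf9 cultures via recombinant baculovirus and recovered from supernatant by ultracentrifugation (1.5 h, 4 °C). It was preincubated with sialoside for 30 min at room temperature. pNPA (10 µl of 100 mM acetonitrile stock) was added in PBS pH 7.4 to 1 ml, and A400 was followed. Read-out was % inhibition of pNPA hydrolysis.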

[2] = Inhibition of recombinant influenza C virus C/Cal/78 GFP-tagged 9-SOAE expressed in Sf9 cells assessed as inhibition of hydrolysis of pNPA at 2 mM; how it was run: as §1
[3] = Inhibition of recombinant influenza C virus C/Cal/78 GFP-tagged 9-SOAE expressed in Sf9 cells assessed as inhibition of hydrolysis of pNPA at 5 mM; how it was run: as §1
[4] = Inhibition of Bovine coronavirus […] assessed as inhibition of hydrolysis of pNPA at 1 mM; details: Sf9
[5] = Inhibition of recombinant influenza C virus C/Cal/78 GFP-tagged 9-SOAE expressed in Sf9 cells assessed as inhibition of hydrolysis of pNPA at 0.5 mM; how it was run: as §1
[6] = Inhibition of Bovine coronavirus 9-SOAE expressed in Sf9 cells assessed as inhibition of hydrolysis of pNPA at 0.5 mM
[7] = Inhibition of Influenza C virus C/JJ/50 9-SOAE expressed in Sf9 cells assessed as inhibition of hydrolysis of pNPA at 1 mM
[8] = Inhibition of Bovine coronavirus 9-SOAE expressed in Sf9 cells assessed as inhibition of hydrolysis of pNPA at 2 mM
[9] = Inhibition of recombinant influenza C virus C/Cal/78 GFP-tagged 9-SOAE expressed in Sf9 cells assessed as inhibition of Neu5,9Ac2 hydrolysis at 1 mM by fluorimetric HPLC analysis
How it was run: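 Baculovirus/Sf9-expressed EGFP fusion (10 mU) was preincubated with 1 mM sialoside in PBS pH 7.4 for 30 min at room temperature. Free O-acetylated sialic acid or bovine submandibular mucin (10 µg) was then added and incubated at 37 °C for 20–240 min. Mucin samples were hydrolysed in 2 M propionic acid (80 °C, 2 h). Sialic acids were analysed by reverse-phase HPLC with fluorimetric detection.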

[10] = Inhibition of influenza C virus 9-SOAE assessed as inhibition of hydrolysis of pNPA
How it was run: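 Esterase came from whole virions purified by ultracentrifugation through a 20% sucrose cushion (1.5 h, 4 °C) and resuspended in PBS pH 7.4. Enzyme was preincubated with sialoside for 30 min at room temperature. pNPA (10 µl of 100 mM acetonitrile stock) was then added in PBS pH 7.4 to 1 ml, and A400 was monitored. Read-out was % inhibition of pNPA hydrolysis.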

[11] = Inhibition of MHV S 4-SOAE expressed in Sf9 cells assessed as inhibition of hydrolysis of pNPA at 0.1 mM; details: Murine coronavirus
[12] = Inhibition of SDAV GFP-tagged 9-SOAE expressed in Sf9 cells assessed as inhibition of hydrolysis of pNPA at 5 mM; details: Rat sialodacryoadenitis coronavirus; how it was run: as §1
[13] = Inhibition of SDAV GFP-tagged 9-SOAE expressed in Sf9 cells assessed as inhibition of hydrolysis of pNPA at 1 mM; details: Rat sialodacryoadenitis coronavirus; how it was run: as §1
[14] = Inhibition of SDAV GFP-tagged 9-SOAE expressed in Sf9 cells assessed as inhibition of hydrolysis of pNPA at 0.5 mM; details: Rat sialodacryoadenitis coronavirus; how it was run: as §1
[15] = Inhibition of SDAV GFP-tagged 9-SOAE expressed in Sf9 cells assessed as inhibition of hydrolysis of pNPA at 0.1 mM; details: Rat sialodacryoadenitis coronavirus; how it was run: as §1
[16] = Inhibition of MHV S 4-SOAE expressed in Sf9 cells assessed as inhibition of hydrolysis of pNPA at 5 mM; details: Murine coronavirus
[17] = Inhibition of MHV S 4-SOAE expressed in Sf9 cells assessed as inhibition of hydrolysis of pNPA at 1 mM; details: Murine coronavirus
[18] = Inhibition of MHV S 4-SOAE expressed in Sf9 cells assessed as inhibition of hydrolysis of pNPA at 0.5 mM; details: Murine coronavirus

C=CCO[C@]1(C(=O)O)C[C@H](O)[C@@H](NC(C)=O)[C@H]([C@H](O)[C@H](O)COC)O1
inhibition [1]: 22.4%
inhibition [2]: 33%
inhibition [3]: 85.8%
inhibition [4]: 9%
inhibition [5]: 22.9%
inhibition [6]: 2.86%
inhibition [7]: 8.63%
inhibition [8]: < 0%
inhibition [9]: 10%

((2S,4S,5R,6R)-5-acetamido-6-((1R,2R)-3-acetamido-1,2-dihydroxypropyl)-2-carboxy-4-hydroxytetrahydro-2H-pyran-2-ylthio)(methyl)mercury
Ki [10]: 4.2 mM

C=CCO[C@]1(C(=O)O)C[C@H](OC)[C@@H](NC(C)=O)[C@H]([C@H](O)[C@H](O)CO)O1
inhibition [11]: 4%
inhibition [12]: 8.73%
inhibition [13]: 0.51%
inhibition [14]: 2.56%
inhibition [15]: 2.13%
inhibition [16]: 7.73%
inhibition [17]: 8.31%
inhibition [18]: 0%
